E-sel inducer = E-selectin induction on HUVECs; AID 686992; HUVEC E-selectin immunofluorescence imaging; normalized: neutral wells 0, TNF-alpha wells 100; activation, % at 7.58 µM; 0.37% of 260,000 active;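 active = mean E-selectin-positive cell signal at least 10% of the positive control, reached in at least 60% of replicates, without over 20% cell loss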
Target sequence (P16581 whole entry, looked up): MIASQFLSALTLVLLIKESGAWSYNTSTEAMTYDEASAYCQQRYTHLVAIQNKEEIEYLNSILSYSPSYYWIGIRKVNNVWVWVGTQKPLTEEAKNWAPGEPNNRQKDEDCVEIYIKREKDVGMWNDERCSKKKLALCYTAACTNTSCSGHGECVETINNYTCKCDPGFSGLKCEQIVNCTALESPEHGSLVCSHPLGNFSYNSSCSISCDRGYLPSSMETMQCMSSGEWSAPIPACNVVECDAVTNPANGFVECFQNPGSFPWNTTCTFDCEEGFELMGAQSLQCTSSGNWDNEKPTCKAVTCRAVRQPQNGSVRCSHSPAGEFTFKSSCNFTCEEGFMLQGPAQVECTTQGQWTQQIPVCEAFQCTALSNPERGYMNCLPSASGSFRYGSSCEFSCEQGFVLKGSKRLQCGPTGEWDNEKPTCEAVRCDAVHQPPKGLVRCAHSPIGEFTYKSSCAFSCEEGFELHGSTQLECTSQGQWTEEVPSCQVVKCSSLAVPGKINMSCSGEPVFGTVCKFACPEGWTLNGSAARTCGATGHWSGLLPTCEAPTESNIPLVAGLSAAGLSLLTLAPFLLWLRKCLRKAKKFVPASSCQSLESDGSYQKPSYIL
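Material: HUVEC primary endothelial cells; Amount: 3,000 cells per well; Dosing: single concentration; Medium: EGM-2 growth medium on 0.1% gelatin-coated wells; Read-out basis: percent E-selectin-positive cells; Signal: immunofluorescence imaging; Control set: TNF-alpha, DMSO.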
Of the large screens only hits and unclear results are named; the others gave an inactive call. Many of the other results were omitted from the sample, so hits are more common in it than they were.

O=C(NCC[C@H]1CC[C@@H](NC(=O)C2CC2)[C@@H](CO)O1)c1cc(Cl)cc(Cl)c1	none
C[C@@H]1CN([C@@H](C)CO)C(=O)c2cc(NS(=O)(=O)c3ccccc3)ccc2O[C@@H](C)CCCCO[C@@H]1CN(C)S(=O)(=O)c1ccccc1	none
CC(=O)N[C@H]1C=C[C@H](CC(=O)NCC2CCCCC2)O[C@H]1CO	none
CCc1nnc(NC(=O)CSc2ccc(-c3ccccc3OC)nn2)s1	none
Cc1ccc(C(=O)NCC(=O)Nc2ccncc2)cc1	none
O=C(NCCNc1cc(Cl)ccc1[N+](=O)[O-])c1ccco1	none
Cc1noc(C)c1NC(=O)N(C)C[C@@H]1Oc2ccc(NS(=O)(=O)c3c(C)noc3C)cc2CC(=O)N([C@H](C)CO)C[C@H]1C	none
C[C@H]1CN([C@@H](C)CO)C(=O)Cc2cc(NC(=O)c3ccncc3)ccc2O[C@H]1CN(C)C(=O)Nc1ccc(F)cc1	none
C[C@H]1CN([C@@H](C)CO)C(=O)Cc2cc(NC(=O)Cc3cn(C)c4ccccc34)ccc2O[C@@H]1CN(C)C(=O)Nc1ccc(C(F)(F)F)cc1	E-sel inducer 50
CNC[C@@H]1Oc2ccc(NS(=O)(=O)c3cccs3)cc2C(=O)N([C@@H](C)CO)C[C@H]1C	none
COCC(=O)N(C)C[C@H]1Oc2cc(C3=CCCC3)ccc2S(=O)(=O)N([C@H](C)CO)C[C@H]1C	none
O=C(c1ccccc1F)N1CC2(C1)[C@H](c1ccccc1)[C@H](CO)N2CC1CCCC1	none
C[C@@H]1CN([C@H](C)CO)C(=O)c2cc(NC(=O)c3ccncc3)ccc2O[C@H]1CN(C)Cc1ccncc1	none
CC(C)NC(=O)Nc1ccc2c(c1)C(=O)N([C@H](C)CO)C[C@@H](C)[C@@H](CN(C)C(=O)CCC(F)(F)F)OCCCC[C@@H](C)O2	none
COc1ccc2c3c(n(C)c2c1)[C@H](CO)N(C(=O)c1ccccn1)CC31CCN(C(=O)c2ccccn2)CC1	none
CCOC(=O)Cn1cc(/C=C(\C#N)C(=O)N2CCOCC2)c2ccccc21	none
COc1cccc(CN2[C@H](CO)[C@H]3c4ccccc4N(C(=O)c4ccncc4)C[C@H]32)c1	none
Cc1ccc(C(=O)NCC(=O)Nc2ccncc2)cc1C	E-sel inducer 204
Cc1noc(C)c1NC(=O)N(C)C[C@@H]1Oc2c(cccc2N(C)C)C(=O)N([C@@H](C)CO)C[C@H]1C	none
Cc1cccc(C)c1NC(=O)CN(C)C(=O)c1ccc(-n2cncn2)c([N+](=O)[O-])c1	E-sel inducer 50
O=C(C[C@@H]1CC[C@@H](NS(=O)(=O)c2ccc(F)cc2)[C@@H](CO)O1)NCc1ccncn1	none
Cc1ccc(S(=O)(=O)Nc2cccc3c2O[C@@H](CN(C)C(=O)Nc2c(C)noc2C)[C@@H](C)CN([C@H](C)CO)C3=O)cc1	none
C[C@@H]1CCCCO[C@H](CN(C)C(=O)C2CCCCC2)[C@H](C)CN([C@H](C)CO)C(=O)c2cc(NC(=O)Cc3ccccc3)ccc2O1	none
C[C@H](CO)N1C[C@H](C)[C@@H](CN(C)S(=O)(=O)c2cn(C)cn2)Oc2cc(C3=CCCC3)ccc2S1(=O)=O	none
C[C@H](CO)N1C[C@H](C)[C@@H](CN(C)Cc2ccncc2)Oc2ccc(NC(=O)Nc3ccc(F)cc3)cc2CC1=O	none
C[C@H](CO)N1C[C@H](C)[C@@H](CN(C)C(=O)Nc2ccc(C(F)(F)F)cc2)Oc2ccc(NC(=O)c3ccncc3)cc2CC1=O	none
Fc1ccc(N2N=C(c3cccs3)CC2c2ccccc2)cc1 (configuration not stated)	none
COc1ccc(CN(C)C[C@H]2Oc3ccc(NC(=O)c4ccncc4)cc3C(=O)N([C@H](C)CO)C[C@@H]2C)cc1	E-sel inducer 47.5
C[C@H]1CN([C@@H](C)CO)C(=O)c2cc(Br)cnc2O[C@H]1CN(C)C(=O)Nc1ccc(F)cc1	none
CC(C)NC(=O)N(C)C[C@H]1Oc2ccc(NC(=O)CCN3CCOCC3)cc2C(=O)N([C@@H](C)CO)C[C@@H]1C	none
CN1C(=O)c2cc(NC(=O)NCc3ccccc3)ccc2OC[C@H]2O[C@@H](CC(=O)O)CC[C@@H]21	none
CCCCC1(CO)C(=O)N(c2ccccc2)N(c2ccccc2)C1=O	none
CCCNC(=O)N1CC2(CN(S(=O)(=O)c3ccc(OC)cc3)C2)c2c(n(C)c3cc(OC)ccc23)[C@@H]1CO	none
C[C@H](CO)N1C[C@H](C)[C@@H](CN(C)Cc2ccncc2)Oc2c(NC(=O)C3CCOCC3)cccc2C1=O	none
CCOC(=O)c1ccc(N(C(=O)c2ccco2)C(C(=O)NC2CCCCC2)c2ccncc2)cc1 (configuration not stated)	E-sel inducer 35
CC1CCc2nc3ccc(S(=O)(=O)N4CCC(C(=O)NC5CCCC5)CC4)cc3c(C(=O)O)c2C1 (configuration not stated)	E-sel inducer 93.4
CC(=O)N1CCC(C(=O)N2c3ccccc3N=C(c3ccc4c(c3)OCO4)C2C(=O)Nc2c(C)cccc2C)CC1 (configuration not stated)	none
C[C@H]1CN([C@@H](C)CO)C(=O)c2cc(NC(=O)CCC(F)(F)F)ccc2O[C@@H]1CN(C)Cc1ccc(C(F)(F)F)cc1	E-sel inducer 38.3
CNC[C@@H]1Oc2cc(C#CCN(C)C)ccc2S(=O)(=O)N([C@@H](C)CO)C[C@H]1C	none
CC(=O)N(C)C[C@@H]1Oc2cc(-c3ccccc3C)ccc2S(=O)(=O)N([C@@H](C)CO)C[C@@H]1C	none
Cc1ccccc1-c1cnc2c(c1)C(=O)N([C@@H](C)CO)C[C@H](C)[C@@H](CN(C)C(=O)c1ccc(F)cc1)O2	none
CCN(CC)C(=O)c1cn(-c2cccc(OC)c2)c(=O)c2ccccc12	E-sel inducer 67
C[C@@H]1CN([C@@H](C)CO)C(=O)c2cc(NC(=O)CCC(F)(F)F)ccc2O[C@H]1CN(C)Cc1ccc(C(F)(F)F)cc1	none
COc1ccc2[nH]c(=O)c(CN(c3ccccc3OC)S(=O)(=O)c3ccccc3)cc2c1	none
Cc1ccc(C)c(NC(=O)CN(C)C(=O)c2ccc(-n3cncn3)c([N+](=O)[O-])c2)c1	none
O=C(CSc1ccc(-c2ccco2)nn1)c1cccc([N+](=O)[O-])c1	none
C[C@H]1CN([C@@H](C)CO)C(=O)Cc2cc(NC(=O)Cn3cnnn3)ccc2O[C@@H]1CN(C)Cc1ccc(Oc2ccccc2)cc1	none
C[C@@H]1CN([C@H](C)CO)C(=O)Cc2cc(NC(=O)c3ccncc3)ccc2O[C@H]1CN(C)C(=O)Nc1ccc(F)cc1	none
CCCCC1(Br)C(=O)N(c2ccccc2)N(c2ccccc2)C1=O	none
COc1ccc(NC(=O)N(C)C[C@@H]2Oc3ccc(NC(=O)c4ccncc4)cc3CC(=O)N([C@H](C)CO)C[C@@H]2C)cc1	E-sel inducer 226
C[C@H](CO)N1C[C@H](C)[C@H](CN(C)Cc2ccccc2)Oc2ccc(NC(=O)Cn3cnnn3)cc2C1=O	none
C[C@H]1CN([C@@H](C)CO)C(=O)c2cccc(NC(=O)C3CCCCC3)c2O[C@H]1CN(C)Cc1ccccc1	none
C[C@@H]1CN([C@@H](C)CO)C(=O)c2cccc(NC(=O)C3CCOCC3)c2O[C@@H]1CN(C)Cc1ccncc1	E-sel inducer 228.0
C[C@@H]1CN([C@@H](C)CO)C(=O)c2cccc(NC(=O)Nc3ccc(C(F)(F)F)cc3)c2O[C@@H]1CN(C)C(=O)Nc1ccc2c(c1)OCO2	none
CO[C@H]1CN(C)C(=O)c2ccc(NS(=O)(=O)c3cccc(F)c3)cc2OC[C@@H](C)N(C(=O)Cc2cccnc2)C[C@H]1C	none
O=C(CN1CCN(c2ccc(O)cc2)CC1)Nc1ccccc1C(=O)NCCc1ccccc1	E-sel inducer 66
CNC[C@H]1Oc2cc(C#Cc3cccnc3)ccc2S(=O)(=O)N([C@@H](C)CO)C[C@@H]1C	none
C=C1CCN([C@@H](Cc2ccccc2)C(=O)NCCC(C)C)S(=O)(=O)c2ccccc21	none
